Data on eleven molecules can be found in ChEMBL document CHEMBL2010768, “Optimization of Potent Inhibitors of P. falciparum Dihydroorotate Dehydrogenase for the Treatment of Malaria” (ACS Med Chem Lett, 2011).

Molecules are shown by their SMILES. Active and inactive are the calls of the source. The calls are words filed in the database; no cut-off is given here. Where only a bound is given, the exact number is not on record here.

The target of one series is Cytochrome P450 2C9 (Homo sapiens, UniProt P11712). The experiment in a line: Inhibition of human CYP2C9 using diclofenac as substrate after 10 mins by LC-MS/MS analysis. The format is ADME.
Sequence of Cytochrome P450 2C9 (P11712 whole entry): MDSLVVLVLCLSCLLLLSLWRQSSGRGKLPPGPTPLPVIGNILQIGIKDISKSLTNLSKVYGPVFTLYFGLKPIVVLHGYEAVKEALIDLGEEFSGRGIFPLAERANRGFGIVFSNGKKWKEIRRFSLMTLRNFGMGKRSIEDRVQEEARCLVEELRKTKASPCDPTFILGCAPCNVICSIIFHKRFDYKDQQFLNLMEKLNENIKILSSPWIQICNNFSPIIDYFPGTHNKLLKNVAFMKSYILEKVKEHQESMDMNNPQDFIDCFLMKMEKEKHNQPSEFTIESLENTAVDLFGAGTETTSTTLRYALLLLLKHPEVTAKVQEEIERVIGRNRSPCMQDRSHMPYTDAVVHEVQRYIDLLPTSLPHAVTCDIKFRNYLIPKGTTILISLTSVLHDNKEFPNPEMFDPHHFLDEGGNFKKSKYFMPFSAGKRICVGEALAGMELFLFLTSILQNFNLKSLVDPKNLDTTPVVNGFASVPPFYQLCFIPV
The target in another series is T1, Cytochrome P450 1A2 (Homo sapiens, UniProt P05177).
T1 sequence (P05177 whole entry): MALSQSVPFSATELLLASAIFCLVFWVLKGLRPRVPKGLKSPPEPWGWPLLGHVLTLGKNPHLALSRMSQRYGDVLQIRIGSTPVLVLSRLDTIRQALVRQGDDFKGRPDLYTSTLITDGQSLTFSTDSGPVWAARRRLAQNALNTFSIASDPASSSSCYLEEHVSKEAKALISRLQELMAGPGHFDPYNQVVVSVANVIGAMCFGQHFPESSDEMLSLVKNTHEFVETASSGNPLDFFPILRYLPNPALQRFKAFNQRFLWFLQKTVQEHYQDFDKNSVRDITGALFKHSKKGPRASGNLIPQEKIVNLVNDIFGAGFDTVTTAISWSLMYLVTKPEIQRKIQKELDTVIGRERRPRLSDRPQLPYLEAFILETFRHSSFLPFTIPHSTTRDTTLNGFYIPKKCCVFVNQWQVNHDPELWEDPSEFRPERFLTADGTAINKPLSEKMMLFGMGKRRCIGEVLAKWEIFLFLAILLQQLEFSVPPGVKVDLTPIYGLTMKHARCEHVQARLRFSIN
The experiment in a line: Inhibition of human CYP1A2 using phenacetin as substrate after 10 mins by LC-MS/MS analysis. In kind it is ADME.

Series [1] in a line: Clearance in mouse liver microsomes by LC-MS/MS analysis. In kind it is ADME, Microsome. The essentials:
(§1)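 Liver microsome incubation. Predicted clearance is derived from a well-stirred model corrected for microsomal and protein binding.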

The subject of series [2] is Plasmodium falciparum. The experiment in a line: Antiplasmodial activity against Plasmodium falciparum Dd2 infected in […] after 72 hrs by SYBR green assay. In kind it is functional, organism-based. Conditions: Dd2, 72 h.
In the next series the test system is Plasmodium vivax. The experiment in a line: Inhibition of Plasmodium vivax DHODH after 20 mins by 2,6-dichloroindophenol-reduction based assay.
The test system of the next series is Plasmodium berghei. Put plainly: Inhibition of Plasmodium berghei DHODH after 20 mins by 2,6-dichloroindophenol-reduction based assay.
Series [3] is described as follows: Clearance in human liver microsomes by LC-MS/MS analysis. In kind it is ADME, Microsome. The essentials: as §1
Series [4] has as its target Dihydroorotate dehydrogenase (quinone), mitochondrial (Homo sapiens, UniProt Q02127). The experiment in a line: Inhibition of human DHODH after 20 mins by 2,6-dichloroindophenol-reduction based assay.
In series [5] the target is T2, Dihydroorotate dehydrogenase (Plasmodium falciparum, UniProt Q54A96).
T2 sequence (Q54A96 whole entry): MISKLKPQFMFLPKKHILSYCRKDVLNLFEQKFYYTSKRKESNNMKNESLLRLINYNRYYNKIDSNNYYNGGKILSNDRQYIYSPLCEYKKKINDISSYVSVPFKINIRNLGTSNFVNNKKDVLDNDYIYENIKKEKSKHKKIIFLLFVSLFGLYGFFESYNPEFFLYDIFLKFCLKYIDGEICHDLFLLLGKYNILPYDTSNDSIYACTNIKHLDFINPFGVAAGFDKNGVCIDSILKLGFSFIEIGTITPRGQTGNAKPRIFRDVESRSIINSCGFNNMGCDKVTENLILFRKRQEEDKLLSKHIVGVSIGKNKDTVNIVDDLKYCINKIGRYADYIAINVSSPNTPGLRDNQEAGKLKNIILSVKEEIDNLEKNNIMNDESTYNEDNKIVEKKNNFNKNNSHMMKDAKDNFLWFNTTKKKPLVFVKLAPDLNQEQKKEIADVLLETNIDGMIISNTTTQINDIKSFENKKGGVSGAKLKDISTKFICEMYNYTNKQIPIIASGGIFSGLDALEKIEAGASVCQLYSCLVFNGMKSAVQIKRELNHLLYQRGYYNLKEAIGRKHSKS
The experiment in a line: Inhibition of Plasmodium falciparum DHODH after 20 mins by 2,6-dichloroindophenol-reduction based assay.

The next series has as its target Cytochrome P450 3A4 (Homo sapiens, UniProt P08684). Put plainly: Inhibition of human CYP3A4 using midazolam as substrate after 5 mins by LC-MS/MS analysis. In kind it is ADME.
The subject of series [6] is Plasmodium falciparum. Put plainly: Antiplasmodial activity against Plasmodium falciparum 3D7 infected in […] after 72 hrs by SYBR green assay. The format is functional, organism-based. The following applies: 3D7, 72 h.
Series [7] deals with Voltage-gated inwardly rectifying potassium channel KCNH2 (Homo sapiens, UniProt Q12809). Put plainly: Inhibition of human ERG expressed in CHOK1 cells by whole cell voltage clamp assay. The format is cell-based, CHO-K1.
Sequence of Voltage-gated inwardly rectifying potassium channel KCNH2 (Q12809 whole entry): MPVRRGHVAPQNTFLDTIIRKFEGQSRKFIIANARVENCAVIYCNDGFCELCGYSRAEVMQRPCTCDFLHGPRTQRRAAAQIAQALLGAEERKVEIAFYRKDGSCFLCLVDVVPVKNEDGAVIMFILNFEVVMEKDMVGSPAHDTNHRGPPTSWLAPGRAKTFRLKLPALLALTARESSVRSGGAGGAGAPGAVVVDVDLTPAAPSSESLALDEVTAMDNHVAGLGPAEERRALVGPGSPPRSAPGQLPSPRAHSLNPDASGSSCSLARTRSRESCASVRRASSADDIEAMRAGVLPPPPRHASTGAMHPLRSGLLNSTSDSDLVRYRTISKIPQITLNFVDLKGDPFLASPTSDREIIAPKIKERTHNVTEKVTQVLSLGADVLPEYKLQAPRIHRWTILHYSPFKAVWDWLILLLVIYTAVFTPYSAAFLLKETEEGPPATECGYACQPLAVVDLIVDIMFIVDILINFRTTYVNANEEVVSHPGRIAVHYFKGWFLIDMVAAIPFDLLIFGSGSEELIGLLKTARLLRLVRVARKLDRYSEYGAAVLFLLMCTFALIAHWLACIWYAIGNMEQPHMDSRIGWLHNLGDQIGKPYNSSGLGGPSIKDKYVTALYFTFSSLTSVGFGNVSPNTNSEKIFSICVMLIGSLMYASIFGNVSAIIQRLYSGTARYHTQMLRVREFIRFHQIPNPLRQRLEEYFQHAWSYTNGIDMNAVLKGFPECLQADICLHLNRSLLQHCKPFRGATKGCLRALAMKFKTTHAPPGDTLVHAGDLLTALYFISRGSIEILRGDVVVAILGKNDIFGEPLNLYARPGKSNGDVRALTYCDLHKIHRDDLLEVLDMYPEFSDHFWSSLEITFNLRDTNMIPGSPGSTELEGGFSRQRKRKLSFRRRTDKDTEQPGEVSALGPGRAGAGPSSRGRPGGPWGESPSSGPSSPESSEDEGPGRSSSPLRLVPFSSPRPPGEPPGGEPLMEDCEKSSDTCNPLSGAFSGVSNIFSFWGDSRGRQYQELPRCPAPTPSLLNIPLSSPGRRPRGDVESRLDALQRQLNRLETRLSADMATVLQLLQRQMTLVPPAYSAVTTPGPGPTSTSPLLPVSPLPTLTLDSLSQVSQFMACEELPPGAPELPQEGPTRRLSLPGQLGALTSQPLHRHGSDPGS
Another series deals with Cytochrome P450 2C19 (Homo sapiens, UniProt P33261). The experiment in a line: Inhibition of human CYP2C19 using S-mephenytoin as substrate after 45 mins by LC-MS/MS analysis. The format is ADME.
Sequence of Cytochrome P450 2C19 (P33261 whole entry): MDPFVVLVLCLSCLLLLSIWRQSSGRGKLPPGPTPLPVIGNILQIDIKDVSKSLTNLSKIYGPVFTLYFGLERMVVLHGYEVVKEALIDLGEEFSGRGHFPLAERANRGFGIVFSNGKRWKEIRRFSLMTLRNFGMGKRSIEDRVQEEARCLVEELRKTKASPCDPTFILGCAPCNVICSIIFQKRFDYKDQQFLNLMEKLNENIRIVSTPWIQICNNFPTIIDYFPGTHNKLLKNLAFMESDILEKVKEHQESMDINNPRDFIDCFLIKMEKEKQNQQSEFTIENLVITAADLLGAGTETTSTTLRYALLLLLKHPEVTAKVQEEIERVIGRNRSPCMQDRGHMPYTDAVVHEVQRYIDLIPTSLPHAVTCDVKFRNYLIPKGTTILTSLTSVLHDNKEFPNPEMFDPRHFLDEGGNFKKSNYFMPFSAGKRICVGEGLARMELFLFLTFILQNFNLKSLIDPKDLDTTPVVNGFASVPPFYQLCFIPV
The target in the next series is Cytochrome P450 2D6 (Homo sapiens, UniProt P10635). Put plainly: Inhibition of human CYP2D6 using bufuralol as substrate after 10 mins by LC-MS/MS analysis. The format is ADME.
Sequence of Cytochrome P450 2D6 (P10635 whole entry): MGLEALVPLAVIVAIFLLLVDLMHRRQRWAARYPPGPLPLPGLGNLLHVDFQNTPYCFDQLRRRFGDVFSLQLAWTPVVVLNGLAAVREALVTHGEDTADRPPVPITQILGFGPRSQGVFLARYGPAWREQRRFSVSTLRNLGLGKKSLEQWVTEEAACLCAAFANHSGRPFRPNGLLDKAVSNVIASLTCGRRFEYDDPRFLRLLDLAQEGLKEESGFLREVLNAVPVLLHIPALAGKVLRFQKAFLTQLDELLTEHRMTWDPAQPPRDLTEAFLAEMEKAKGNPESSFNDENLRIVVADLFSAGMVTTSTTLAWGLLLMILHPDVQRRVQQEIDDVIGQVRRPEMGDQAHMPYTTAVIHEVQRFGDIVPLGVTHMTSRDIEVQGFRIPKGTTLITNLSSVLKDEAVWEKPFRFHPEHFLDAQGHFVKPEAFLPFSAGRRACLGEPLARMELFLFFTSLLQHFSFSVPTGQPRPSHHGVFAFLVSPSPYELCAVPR
A short description of series [8]: Cytotoxicity against human RPTEC after 4 days by alamar blue assay. The format is cell-based. The following applies: RPTEC cells, read-out: LC50.

Sequence of Dihydroorotate dehydrogenase (quinone), mitochondrial (Q02127 whole entry): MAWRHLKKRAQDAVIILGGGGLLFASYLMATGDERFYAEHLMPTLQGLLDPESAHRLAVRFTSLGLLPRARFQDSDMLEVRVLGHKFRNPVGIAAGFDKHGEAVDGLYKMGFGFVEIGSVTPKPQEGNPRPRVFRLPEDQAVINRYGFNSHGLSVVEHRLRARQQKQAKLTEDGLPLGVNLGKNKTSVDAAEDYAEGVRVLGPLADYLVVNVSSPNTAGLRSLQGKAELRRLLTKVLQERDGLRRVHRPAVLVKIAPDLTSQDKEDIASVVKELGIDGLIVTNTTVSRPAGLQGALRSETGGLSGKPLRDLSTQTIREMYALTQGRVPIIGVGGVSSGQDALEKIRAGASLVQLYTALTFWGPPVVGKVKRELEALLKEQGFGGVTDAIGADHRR
Sequence of Cytochrome P450 3A4 (P08684 whole entry): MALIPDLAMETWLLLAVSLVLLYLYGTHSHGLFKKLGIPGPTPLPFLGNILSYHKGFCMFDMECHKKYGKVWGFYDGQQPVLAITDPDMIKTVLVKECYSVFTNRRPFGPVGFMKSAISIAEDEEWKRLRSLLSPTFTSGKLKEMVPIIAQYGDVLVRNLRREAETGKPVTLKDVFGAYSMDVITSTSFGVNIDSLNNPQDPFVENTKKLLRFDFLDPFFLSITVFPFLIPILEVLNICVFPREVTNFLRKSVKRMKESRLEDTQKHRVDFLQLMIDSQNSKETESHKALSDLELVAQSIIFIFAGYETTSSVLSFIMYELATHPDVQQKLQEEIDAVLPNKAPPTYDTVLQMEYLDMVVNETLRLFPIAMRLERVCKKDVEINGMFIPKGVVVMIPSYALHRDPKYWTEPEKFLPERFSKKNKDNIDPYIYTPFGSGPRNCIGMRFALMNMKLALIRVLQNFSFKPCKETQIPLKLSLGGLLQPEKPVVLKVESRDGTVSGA

Turning to `Cc1nc2c(OC(F)F)cccc2n1-c1ccc(C(=O)NC2CC2)s1`, the IC50 against Cytochrome P450 2C9 was > 10000 nM; against Cytochrome P450 1A2, > 10000 nM; in the series on Plasmodium falciparum [2] it was 26 nM; in [4], > 30000 nM; in series [5], 44 nM; against Cytochrome P450 3A4 it was > 10000 nM. Moreover, the IC50 with Plasmodium falciparum [6] was 19 nM; in [7] it was 28800 nM; at Cytochrome P450 2C19, > 10000 nM; against Cytochrome P450 2D6, > 10000 nM. Besides, the figures for the CLhep predicted in [1] and in series [3] were 33 mL/min/kg and 4 mL/min/kg, respectively. In addition, the inhibition entry in the series with Plasmodium vivax and in the series with Plasmodium berghei was “Active” each time.
For the molecule `O=C(NC1CC1)c1ccc(-n2c(C(F)(F)F)nc3ccccc32)s1`, the CC50 at 96 h in series [8] was > 62000 nM. Also, the 50% inhibitory concentration (IC50) in the series with Plasmodium falciparum [2] was 1710 nM; in series [4] it was > 30000 nM; in series [5], 570 nM; in the series on Plasmodium falciparum [6] it was 830 nM.
With `Cc1nc2cc(OC(F)(F)F)ccc2n1-c1ccc(C(=O)NC2CC2)s1`, the figures for the CLhep predicted in series [1] and in series [3] were 43 mL/min/kg and 7 mL/min/kg, respectively. The IC50 with Plasmodium falciparum [2] was 9 nM; in [5], 22 nM; in the series with Plasmodium falciparum [6] it was 7 nM; in series [7] it was < 2800 nM; against Cytochrome P450 2D6 it was 100 nM. Moreover, the inhibition result in the series on Plasmodium vivax and in the series on Plasmodium berghei was “Active” throughout.
For `Cc1nc2ccccc2n1-c1ccc(C(=O)NC2CC2)s1`, the CC50 at 96 h in [8] is > 62000 nM. In addition, the IC50 is 110 nM with Plasmodium falciparum [2], 80 nM in series [5] and 90 nM in the series with Plasmodium falciparum [6].
The matching figures for `O=C(NC1CC1)c1ccc(-n2cnc3ccccc32)s1`: > 62000 nM, 90 nM, 60 nM and 80 nM.
Turning to `CCCc1nc2ccccc2n1-c1ccc(C(=O)NC2CC2)s1`, the CC50 at 96 h in [8] was > 62000 nM. Besides, the half-maximal inhibitory concentration (IC50) was 630 nM with Plasmodium falciparum [2], 15100 nM in [4], 180 nM in series [5] and 390 nM in the series with Plasmodium falciparum [6].
For `CCCNC(=O)c1ccc(-n2cnc3ccccc32)s1`, in series [8], the CC50 at 96 h was > 62000 nM. The IC50 was 1100 nM with Plasmodium falciparum [2], > 30000 nM in series [4], 700 nM in series [5] and 470 nM in the series on Plasmodium falciparum [6].
For the molecule `O=C(NC1CCC1)c1ccc(-n2cnc3ccccc32)s1`, the CC50 at 96 h in series [8] was > 62000 nM. The IC50 with Plasmodium falciparum [2] was found to be 440 nM; in [5], 420 nM; in the series with Plasmodium falciparum [6] it was 410 nM.
As for `CN(C)c1nc2ccccc2n1-c1ccc(C(=O)NC2CC2)s1`, in series [8], the CC50 at 96 h is > 62000 nM. In addition, the IC50 with Plasmodium falciparum [2] is > 1000 nM; in series [5] it was 5600 nM; in the series with Plasmodium falciparum [6] it was > 1000 nM.
With `COc1cccc2c1nc(C)n2-c1ccc(C(=O)NC2CC2)s1`, the “inhibition (INH)” value at Cytochrome P450 2C9 (human, 10 min) is given as “Not Active”; at Cytochrome P450 1A2 (human, 10 min), “Not Active”; at Cytochrome P450 3A4 (human, 5 min) it was “Not Active”; in series [7] (human, cho-k1) it was “Not Active”; against Cytochrome P450 2C19 (human, 0.75 h), “Not Active”; against Cytochrome P450 2D6 (human, 10 min), “Not Active”. Also, the CLhep predicted in [1] was > 72 mL/min/kg; in series [3], 4 mL/min/kg. The figures for the IC50 (in the series on Plasmodium falciparum [2]; in series [5]; in the series on Plasmodium falciparum [6]) were 109 nM, 162 nM and 49 nM, respectively. Also, the inhibition result in the series with Plasmodium vivax and in the series on Plasmodium berghei was “Active” each time.
On to `CC(C)NC(=O)c1ccc(-n2cnc3ccccc32)s1`, for which the CC50 at 96 h in series [8] is > 62000 nM. The figures for the IC50 (with Plasmodium falciparum [2]; in [5]; with Plasmodium falciparum [6]) were 810 nM, 680 nM and 560 nM, respectively.
